Data from ChEMBL document CHEMBL1137403, “Discovery of 2-[4-{{2-(2S,5R)-2-cyano-5-ethynyl-1-pyrrolidinyl]-2-oxoethyl]amino]- 4-methyl-1-piperidinyl]-4-pyridinecarboxylic acid (ABT-279): a very potent, selective, effective, and well-tolerated inhibitor of dipeptidyl peptidase-IV, useful for the treatment of diabetes” (J Med Chem, 2006).
Active and inactive are the calls of the source. No cut-off for these calls is given here.

Assays:
[1] = target: Cytochrome P450 3A4 (Homo sapiens, UniProt P08684); experiment: Inhibition of CYP3A4; assay type: ADME
[2] = target: Cytochrome P450 2D6 (Homo sapiens, UniProt P10635); experiment: Inhibition of CYP2D6; assay type: ADME
[3] = Tmax in Beagle dog at 2.5 mg/kg, po; assay type: ADME, organism-based, Canis lupus familiaris; design: dose 2.5 mg/kg, route oral; conditions: in vivo
[4] = Half life in Sprague-Dawley rat at 5 mg/kg, iv; assay type: ADME, organism-based; design: dose 5 mg/kg, route intravenous; conditions: in vivo
[5] = target: Dipeptidyl peptidase 2 (Homo sapiens, UniProt Q9UHL4); experiment: Inhibition of DPP7
[6] = Half life in cynomolgus monkey at 2.5 mg/kg, iv; assay type: ADME, organism-based, Macaca fascicularis; design: dose 2.5 mg/kg, route intravenous; conditions: in vivo
[7] = Oral bioavailability in cynomolgus monkey at 2.5 mg/kg, po; assay type: ADME, organism-based, Macaca fascicularis; conditions: in vivo
[8] = test system: Mus musculus; experiment: Clastogenicity in mouse upto 2000 mg/kg; assay type: functional, organism-based; design: dose 2000 mg/kg
Method in brief: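 Murine in vivo clastogenicity test, dosed at up to 2000 mg/kg.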

[9] = Volume of distribution in Sprague-Dawley rat at 5 mg/kg, iv; assay type: ADME, organism-based; design: dose 5 mg/kg, route intravenous; conditions: in vivo, read-out: Vss
[10] = Half life in cynomolgus monkey at 2.5 mg/kg, po; assay type: ADME, organism-based, Macaca fascicularis; design: dose 2.5 mg/kg, route oral; conditions: in vivo
[11] = AUC in cynomolgus monkey at 2.5 mg/kg, iv; assay type: ADME, organism-based, Macaca fascicularis; design: dose 2.5 mg/kg, route intravenous; conditions: plasma
Method in brief: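 Single intravenous dose. Plasma drug exposure is reported as area under the curve in µg-hr/mL. It is listed in the same table as T1/2, Vss, Vβ and plasma clearance (CLp).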

[12] = Cmax in Beagle dog at 2.5 mg/kg, po; assay type: ADME, organism-based, Canis lupus familiaris; design: dose 2.5 mg/kg, route oral; conditions: in vivo
[13] = AUC in cynomolgus monkey at 2.5 mg/kg, po; assay type: ADME, organism-based, Macaca fascicularis; design: dose 2.5 mg/kg, route oral; conditions: plasma
[14] = species on record: Rattus norvegicus; experiment: Insulin level in Zucker rat after 10 mins; assay type: functional
Method in brief: (§1)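 Female ZDF rats, 10 weeks old, fasted overnight, then dosed orally with vehicle or drug. Four hours after dosing (t = 0) they had free access for 4 h to a liquid mixed meal (Ensure). Plasma was sampled for drug level, active GLP-1, insulin, glucagon and glucose.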

[15] = Volume of distribution in cynomolgus monkey at 2.5 mg/kg, iv; assay type: ADME, organism-based, Macaca fascicularis; design: dose 2.5 mg/kg, route intravenous; conditions: in vivo, read-out: Vss
[16] = Volume of distribution in terminal phase in Sprague-Dawley rat at 5 mg/kg, iv; assay type: ADME, organism-based; design: dose 5 mg/kg, route intravenous; conditions: in vivo, read-out: Vbeta
[17] = AUC in Sprague-Dawley rat at 5 mg/kg, po; assay type: ADME, organism-based; design: dose 5 mg/kg, route oral; conditions: plasma
[18] = test system: Canis familiaris; experiment: Hemodynamic activity in dog upto 28 ug/ml, iv; assay type: functional, organism-based; conditions: Canis lupus familiaris
Method in brief: (§2)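 Hemodynamic and electrocardiographic profile recorded in anesthetized rats or dogs given the drug intravenously, at plasma concentrations up to 28 µg/mL.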

[19] = Volume of distribution in Beagle dog at 2.5 mg/kg, iv; assay type: ADME, organism-based, Canis lupus familiaris; design: dose 2.5 mg/kg, route intravenous; conditions: in vivo, read-out: Vss
[20] = Oral bioavailability in Sprague-Dawley rat at 5 mg/kg, po; assay type: ADME, organism-based; conditions: in vivo
[21] = species on record: Rattus norvegicus; experiment: GLP1 level in Zucker rat after 10 mins; assay type: functional; method in brief: as §1
[22] = target: Dipeptidyl peptidase 8 (Homo sapiens, UniProt Q6V1X1)
[23] = species on record: Rattus norvegicus; experiment: Reduction in postprandial glucose excursion in Zucker rat measured as AUC glucose (0-240 min) relative to control; assay type: functional; design: scale not given: the % may be the effect or the level left; method in brief: as §1
[24] = Half life in Sprague-Dawley rat at 5 mg/kg, po; assay type: ADME, organism-based; design: dose 5 mg/kg, route oral; conditions: in vivo
[25] = target: Dipeptidyl peptidase 9 (Homo sapiens, UniProt Q86TI2)
[26] = test system: Canis familiaris; experiment: Electrocardiographic activity in dog upto 28 ug/ml, iv; assay type: functional, organism-based; conditions: Canis lupus familiaris; method in brief: as §2
[27] = AUC in Beagle dog at 2.5 mg/kg, po; assay type: ADME, organism-based, Canis lupus familiaris; design: dose 2.5 mg/kg, route oral; conditions: plasma

Chain of Cytochrome P450 3A4 (P08684 whole entry): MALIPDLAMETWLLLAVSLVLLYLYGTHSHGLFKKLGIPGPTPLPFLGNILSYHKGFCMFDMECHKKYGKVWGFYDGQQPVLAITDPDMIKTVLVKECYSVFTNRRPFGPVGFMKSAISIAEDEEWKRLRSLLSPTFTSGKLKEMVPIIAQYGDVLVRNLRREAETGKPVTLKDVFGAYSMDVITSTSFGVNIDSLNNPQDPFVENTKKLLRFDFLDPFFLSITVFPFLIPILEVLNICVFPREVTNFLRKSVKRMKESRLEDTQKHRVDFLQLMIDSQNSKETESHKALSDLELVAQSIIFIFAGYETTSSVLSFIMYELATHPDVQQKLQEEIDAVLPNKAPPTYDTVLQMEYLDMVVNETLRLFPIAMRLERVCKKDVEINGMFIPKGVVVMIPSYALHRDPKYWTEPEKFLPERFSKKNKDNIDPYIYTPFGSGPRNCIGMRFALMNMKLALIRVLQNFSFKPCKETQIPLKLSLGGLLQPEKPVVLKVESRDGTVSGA
Chain of Cytochrome P450 2D6 (P10635 whole entry): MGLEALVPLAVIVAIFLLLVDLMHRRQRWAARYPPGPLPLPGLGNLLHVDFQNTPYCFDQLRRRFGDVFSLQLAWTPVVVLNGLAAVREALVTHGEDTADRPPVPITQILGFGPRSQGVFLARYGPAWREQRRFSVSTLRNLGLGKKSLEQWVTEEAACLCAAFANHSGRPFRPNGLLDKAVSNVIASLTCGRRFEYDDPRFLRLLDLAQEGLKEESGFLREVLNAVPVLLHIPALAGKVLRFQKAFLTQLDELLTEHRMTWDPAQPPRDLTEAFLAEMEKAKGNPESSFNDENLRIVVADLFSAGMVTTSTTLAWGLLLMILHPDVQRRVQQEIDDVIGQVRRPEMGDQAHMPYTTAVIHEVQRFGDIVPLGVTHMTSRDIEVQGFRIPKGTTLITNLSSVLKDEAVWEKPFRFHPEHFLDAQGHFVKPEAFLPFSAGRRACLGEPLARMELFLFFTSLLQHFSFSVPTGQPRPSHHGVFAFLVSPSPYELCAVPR
Chain of Dipeptidyl peptidase 8 (Q6V1X1 whole entry): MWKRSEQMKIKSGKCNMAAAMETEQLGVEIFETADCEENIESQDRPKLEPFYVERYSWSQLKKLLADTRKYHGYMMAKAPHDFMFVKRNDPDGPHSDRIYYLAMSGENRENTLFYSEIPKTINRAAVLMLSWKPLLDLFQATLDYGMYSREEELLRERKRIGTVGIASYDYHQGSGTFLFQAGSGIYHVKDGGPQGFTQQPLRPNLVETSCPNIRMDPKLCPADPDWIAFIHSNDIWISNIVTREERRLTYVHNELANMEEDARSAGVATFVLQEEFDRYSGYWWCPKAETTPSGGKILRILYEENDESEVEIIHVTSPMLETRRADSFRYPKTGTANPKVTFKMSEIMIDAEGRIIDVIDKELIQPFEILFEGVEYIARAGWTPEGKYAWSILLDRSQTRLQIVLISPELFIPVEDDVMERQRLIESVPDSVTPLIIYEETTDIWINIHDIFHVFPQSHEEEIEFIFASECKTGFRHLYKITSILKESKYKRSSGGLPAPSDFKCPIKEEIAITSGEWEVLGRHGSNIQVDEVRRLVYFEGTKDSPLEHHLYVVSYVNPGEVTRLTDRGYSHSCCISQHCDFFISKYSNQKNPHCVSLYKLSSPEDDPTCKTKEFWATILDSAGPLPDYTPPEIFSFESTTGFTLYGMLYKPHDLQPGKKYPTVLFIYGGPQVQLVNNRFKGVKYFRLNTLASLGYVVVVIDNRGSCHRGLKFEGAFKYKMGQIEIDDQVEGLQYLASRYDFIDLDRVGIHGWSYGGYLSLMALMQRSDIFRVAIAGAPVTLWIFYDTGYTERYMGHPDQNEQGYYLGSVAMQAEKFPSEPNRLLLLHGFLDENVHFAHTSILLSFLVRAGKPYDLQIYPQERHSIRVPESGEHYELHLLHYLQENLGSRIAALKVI
Chain of Dipeptidyl peptidase 9 (Q86TI2 whole entry): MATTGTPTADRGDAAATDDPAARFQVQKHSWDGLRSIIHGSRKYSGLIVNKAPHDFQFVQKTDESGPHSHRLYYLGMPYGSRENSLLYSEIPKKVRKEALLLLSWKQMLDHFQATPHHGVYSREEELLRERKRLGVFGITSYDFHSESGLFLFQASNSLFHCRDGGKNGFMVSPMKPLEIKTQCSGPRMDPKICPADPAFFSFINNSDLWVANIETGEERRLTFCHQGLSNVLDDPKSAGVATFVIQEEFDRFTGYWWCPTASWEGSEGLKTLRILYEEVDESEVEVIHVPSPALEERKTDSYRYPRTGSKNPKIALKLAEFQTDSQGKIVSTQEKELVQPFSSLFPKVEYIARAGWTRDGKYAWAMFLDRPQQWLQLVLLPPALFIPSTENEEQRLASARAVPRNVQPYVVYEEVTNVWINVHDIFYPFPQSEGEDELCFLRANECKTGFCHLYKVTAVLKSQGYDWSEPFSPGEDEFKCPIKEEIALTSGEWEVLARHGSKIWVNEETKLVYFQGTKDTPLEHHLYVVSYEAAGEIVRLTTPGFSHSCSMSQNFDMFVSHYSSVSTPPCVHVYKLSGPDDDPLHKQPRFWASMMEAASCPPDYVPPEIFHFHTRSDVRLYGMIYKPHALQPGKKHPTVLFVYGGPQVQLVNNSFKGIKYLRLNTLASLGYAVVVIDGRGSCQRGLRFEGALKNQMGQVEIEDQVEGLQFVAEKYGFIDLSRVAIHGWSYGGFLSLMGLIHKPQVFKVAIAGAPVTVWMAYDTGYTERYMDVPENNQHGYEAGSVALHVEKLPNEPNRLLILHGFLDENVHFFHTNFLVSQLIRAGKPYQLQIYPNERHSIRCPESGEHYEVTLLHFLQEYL

`C#C[C@H]1CC[C@@H](C#N)N1C(=O)CNC1(C)CCN(c2cc(C(=O)O)ccn2)CC1` showed an IC50 [1] greater than 30 µM, an IC50 [2] greater than 30 µM and a Tmax [3] of 0.8 h. It also gave a half-life [4] of 6.8 h, a Ki [5] greater than 30 µM and a half-life [6] of 1.7 h. For the same compound, the bioavailability [7] was 11.2%, the Activity [8] was “inactive” and the Vd [9] was 2.2 L/kg. For the same compound, the half-life [10] was 2 h, the AUC [11] was 5.2 µg·h/mL and the Cmax [12] was 0.3 µg/mL. It also gave an AUC [13] of 0.58 µg·h/mL, an Activity [14] of 39 ng/mL and a Vd [15] of 0.3 L/kg. For the same compound, the Vd [16] was 6.7 L/kg, the AUC [17] was 2.1 µg·h/mL and the Activity [18] was “Active”. The Vd [19] was 1.5 L/kg, the bioavailability [20] was 28% and the Activity [21] was 29 pM. It also gave a Ki [22] greater than 30 µM, an Activity [23] of 50% and a half-life [24] of 4.7 h. For the same compound, the Ki [25] was greater than 30 µM, the Activity [26] was “Active” and the AUC [27] was 0.97 µg·h/mL.
